Measured values reported in PubChem BioAssay AID743061 (The Scripps Research Institute Molecular Screening Center, 2013).
“And” between values parts separate entries of the source, which are not always exact repeats. Identical values can stand only once.

Each compound was assayed against Methionine--tRNA ligase, mitochondrial (Homo sapiens) (UniProt Q96GW9) (assay: human mtMetRS tRNA charging inhibition – biochemical, radioactivity, round 1, selectivity assay for T. brucei MetRS inhibitor project, late-stage follow-up (AID 743061;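 further: 0% = DMSO with full reaction and 100% = DMSO wells lacking tRNA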)). Conditions: recombinant human mtMetRS, [3H]Met tRNA charging, at 1 µM, stronger effect = higher value.
Outline: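 Material: Recombinant human mitochondrial methionyl-tRNA synthetase (MetRS) | Medium: pH 8.0 buffer, 2.5 mM ATP | Reagent: [3H]Met 240 nM plus bulk E. coli tRNA | Compound: 10 and 1 µM | Schedule: 15 min compound–enzyme preincubation, then 1 h reaction at room temperature | Measured by: Scintillation counts of TCA-precipitated charged tRNA on filters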
In the case of `O=C(Cn1cnc2ccccc21)Nc1cccc([N+](=O)[O-])c1`, the inhibition is reported as -15.4%.
`Cc1cccc(C(=O)NCCc2nc3ccccc3n2CCOc2ccccc2)c1` gave an inhibition of 1.28%.
For `COc1ccc(CCN(C(=S)Nc2ccccc2)C2CC(=O)N(c3ccc(Cl)cc3)C2=O)cc1` (centres undefined), the inhibition was 10.6%.
With `O=C(NCc1nc2ccccc2[nH]1)C1=C[C@@H](C2CC2)C[C@@H](OCc2ccc(CO)cc2)O1` the inhibition was -11.4%.
With `O=C(C(=O)N1CCOCC1)c1cn(CC(=O)N2CCCc3ccccc32)c2ccccc12` the inhibition was 8.2%.
With `C[C@H](O)[C@@H]1C(=O)N2CCc3c([nH]c4ccccc34)[C@@H]2C[C@@H]1N(C)Cc1ccc2c(c1)OCO2` the inhibition was -17.7%.
`O=C(NCc1nc2ccccc2[nH]1)C1=C[C@@H](c2ccc(Br)cc2)C[C@@H](OCCCCO)O1` showed an inhibition of -9.46%.
With `CCN(CCc1nc2ccc(C)cc2[nH]1)C(=O)c1ccc2ncccc2c1` the inhibition was -5.17%.
Work on `Cc1ccc2[nH]c3nc(SCC(=O)Nc4ccc(C(F)(F)F)cc4)nnc3c2c1` yielded an inhibition of -10%.
`O=C(N/C(=C\c1cccnc1)c1nc2ccccc2[nH]1)c1cccc(Br)c1` gave an inhibition of -19.7%.
`COc1ccc(NC(=O)CSc2nnc3c4cc(C)ccc4n(C)c3n2)cc1` was tested, and the inhibition was -0.75%.
Work on `O=C(NCc1nc2ccccc2[nH]1)C1=C[C@H](c2ccccc2)C[C@H](OCc2ccc(CO)cc2)O1` yielded an inhibition of -8.08%.
In the case of `O=C(NCCc1nc2ccccc2[nH]1)c1ccc(Cl)cc1`, the inhibition is reported as 5.42%.
`Cc1ccc(NC(=O)CN(C)C(=O)CCSc2ccc(F)cc2)cc1` showed an inhibition of -35.7%.
Compound `O=C(CC(=O)Nc1cccc(Cl)c1)NN=Cc1ccccc1` has an inhibition of -18.3%.
`O=C(NCc1nc2ccccc2[nH]1)C1=C[C@H](c2ccc3c(c2)OCO3)C[C@H](OCCCCO)O1` was tested, and the inhibition was -10.7%.
In the case of `COc1ccc(NC(=O)C2CC(=O)n3c(nc4ccccc43)N2)cc1` (centres undefined), the inhibition is reported as -2.67%.
Work on `CC(C)OCCCN1CC(=O)N2C(c3cccc([N+](=O)[O-])c3)c3[nH]c4ccccc4c3C[C@H]2C1=O` (some centres undefined) yielded an inhibition of -24.2%.
For `O=C1CC(SCc2nc3ccccc3[nH]2)C(=O)N1c1cccc(Cl)c1` (centres undefined), the inhibition was -4.5%.
In the case of `CCOC(=O)N1CCC(Nc2c(Nc3ccc(F)cc3)c(=O)c2=O)CC1`, the inhibition is reported as -8.53%.
In the case of `CC(=O)c1c[nH]c(C(=O)NCc2cccc(C(F)(F)F)c2)c1`, the inhibition is reported as -7.99%.
With `Cc1[nH]c2ccc(Br)cc2c(=O)c1CN1CCCCCC1` the inhibition was -31.2%.
`O=C(NCCc1nc2ccccc2[nH]1)c1ccc(Cl)c([N+](=O)[O-])c1` was tested, and the inhibition was 2.97%.
With `O=C(NNC(=O)c1ccc(-n2cncn2)c([N+](=O)[O-])c1)c1ccc(Cl)cc1` the inhibition was -30.3%.
`O=C(Cn1cc(C(=O)C2CC2)c2ccccc21)Nc1cccc(C(F)(F)F)c1` showed an inhibition of 0.73%.
In the case of `O=C(Cn1cc(C(=O)c2ccco2)c2ccccc21)Nc1cccc(C(F)(F)F)c1`, the inhibition is reported as 2.74%.
Compound `O=C(CC=NOCc1ccc([N+](=O)[O-])cc1)Nc1ccc(Cl)cc1` has an inhibition of -13%.
`O=C(Cn1cc(C(=O)C(=O)N2CCCC2)c2ccccc21)Nc1ccccc1` was tested, and the inhibition was -7.71%.
Work on `O=C(C[C@H]1C(=O)N(Cc2ccccc2)C[C@@H]1c1ccc(Br)cc1)Nc1ccc(Br)cc1` yielded an inhibition of -13%.
`O=C(Nc1ccc(F)c(Cl)c1)C1CC(=O)n2c(nc3ccccc32)N1` (centres undefined) was tested, and the inhibition was -11.1% and -0.44%.
Compound `O=C(NCc1nc2ccccc2[nH]1)C1=C[C@@H](c2ccc3c(c2)OCO3)C[C@@H](OCCCCO)O1` has an inhibition of -3.63%.
`Cc1ccc(C(=O)NCCc2nc3ccccc3[nH]2)cc1C` showed an inhibition of 1.34%.
Compound `CCN(CC)C(=O)C(=O)c1cn(CC(=O)Nc2ccccc2OC)c2ccccc12` has an inhibition of -10.6%.
`Cc1cccc2[nH]c(CCN(C)C(=O)c3cccc(C4CCNC4)c3)nc12` (centres undefined) gave an inhibition of -6.15%.
